According to PMC5708134 (Chemical research in toxicology, 2017):
Values joined by “and” are separate entries in the source; they are usually repeats but may differ in a detail not shown here. Identical values can stand only once. “Also recorded” adds a separate entry of the source. Each block holds one compound with its values, some of them ahead of it.

Columns and labels:
Assay type in all cases: biochemical
recombinant human DCXR [1] = molecular target: T1, recombinant human DCXR (Homo sapiens, UniProt Q7Z4W1); experiment: Inhibition of diacetyl reduction by DCXR
In short: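 Human DCXR, His-tagged, expressed in E. coli BL21(DE3) with 0.5 mM IPTG (4 h, 37 °C), Ni-NTA purified. 100 μL mixes: 600 μM NADH, 2 mM diacetyl, 1–2 μg DCXR, plus quinone inhibitor. Acetoin formed was quantified by HPLC against a standard calibration curve. Inhibition type and Ki were derived from kinetic analysis.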

recombinant human DCXR [2] = molecular target: T1, recombinant human DCXR; experiment: Inhibition of quinone redox cycling by DCXR; details: for Type of inhibition: inhibition of redox cycling with 9,10-phenanthrenequinone
In short: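 Assay for redox cycling by His-tagged human DCXR (E. coli-expressed, Ni-NTA purified). Superoxide was measured as acetylated cytochrome c reduction at 550 nm. 100 μL mixes: 50 mM potassium phosphate pH 7.8, 50 μM acetylated cytochrome c, 0.2 mM NADPH, 20 μM 9,10-phenanthrenequinone, 1.2 or 1.6 μg DCXR, varied inhibitor. Competitive Ki was taken from Lineweaver–Burk plots.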

recombinant human DCXR [3] = molecular target: T1, recombinant human DCXR; experiment: L-xylulose reduction by recombinant DCXR, substrate kinetics; details: for Km / kcat: pH 7.0
In short: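 Enzyme: recombinant His-tagged human DCXR from E. coli BL21(DE3), Ni-NTA purified. Reduction was assayed in 100 mM phosphate buffer pH 7.0 and started by adding enzyme. Initial rates of NADPH oxidation were read at 340 nm in a microplate reader. Rates were converted using NAD(P)H calibration curves made in the reaction mix.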

recombinant human DCXR [4] = molecular target: T1, recombinant human DCXR; experiment: Diacetyl reduction by recombinant DCXR
recombinant human DCXR [5] = molecular target: T1, recombinant human DCXR; experiment: Oxygen consumption during DCXR redox cycling; details: 600 μM NADH, 20 μM 9,10-phenanthrenequinone
In short: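 Clark-type oxygen electrode measurements used 16 μg recombinant human DCXR per 0.8 mL reaction. NADH and 9,10-phenanthrenequinone were run first to set a stable baseline, then DCXR was added to start the reaction. Diacetyl was added either after DCXR or at time zero (pretreatment). Short-chain fatty acids were added at set time points during cycling.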

recombinant human DCXR [6] = molecular target: T1, recombinant human DCXR; experiment: Chemical redox cycling by DCXR; details: for EC50: EC50, half maximal concentration of quinones activating H2O2 production by redox cycling with DCXR, 5 μg/ml recombinant DCXR and 200 μM NADH; for Km / kcat: redox cycling
recombinant human DCXR [7] = molecular target: T1, recombinant human DCXR; experiment: Xylitol dehydrogenation
In short: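 Recombinant His-tagged human DCXR (E. coli-expressed, Ni-NTA purified) oxidized xylitol in 0.1 mL reactions: 100 mM glycine buffer pH 9.5, 3 mM MgCl2, NADP+ and xylitol. Reactions were started by adding enzyme. NADPH formation was followed as the absorbance change at 340 nm in a microplate reader.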

[8] = inhibition of diacetyl reduction
[9] = xylulose varied, 0.6 mM NADPH fixed
[10] = quinone varied, 200 μM NADPH fixed
[11] = NADPH varied, 6 mM xylulose fixed
[12] = NADPH varied, 2 mM diacetyl fixed, pH 7.0
[13] = NADPH varied, 20 μM 9,10-PQ fixed
[14] = Ki, inhibition of diacetyl reduction

T1 sequence (Q7Z4W1 whole entry): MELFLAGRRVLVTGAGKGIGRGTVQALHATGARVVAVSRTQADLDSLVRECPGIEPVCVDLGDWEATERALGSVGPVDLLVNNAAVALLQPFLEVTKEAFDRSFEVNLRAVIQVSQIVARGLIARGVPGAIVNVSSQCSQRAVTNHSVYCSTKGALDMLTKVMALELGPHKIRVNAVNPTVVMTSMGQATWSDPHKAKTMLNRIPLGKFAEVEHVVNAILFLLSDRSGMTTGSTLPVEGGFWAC

Structure (SMILES): CCCCCC(=O)O [hexanoic acid]
- IC50 (recombinant human DCXR [1]): 6100 µM
- IC50 (recombinant human DCXR [2]): 36000 µM
- Effect on oxygen consumption during redox cycling (recombinant human DCXR [5]; hexanoic acid 50 mM): Inhibition of oxygen consumption

Structure (SMILES): O=C1C=CC(=O)c2ccccc21 [1,4-naphthoquinone]
- IC50 (recombinant human DCXR [1]): 11.8 µM
- Ki (recombinant human DCXR [1]): 5.4 µM
- Type of inhibition (recombinant human DCXR [1]; [8]): competitive
- EC50 (recombinant human DCXR [6]): 5.4 µM
- Km (recombinant human DCXR [6]; [10]): 10.8 µM
- kcat (recombinant human DCXR [6]; [10]): 0.0283 s⁻¹

Structure (SMILES): NC(=O)C1=CN([C@@H]2O[C@H](COP(=O)(O)OP(=O)(O)OC[C@H]3O[C@@H](n4cnc5c(N)ncnc54)[C@H](OP(=O)(O)O)[C@@H]3O)[C@@H](O)[C@H]2O)C=CC1 [NADPH]
- Km (recombinant human DCXR [3]; [11]): 24 µM
- kcat (recombinant human DCXR [3]; [11]): 1.55 S^−1
- Vmax (recombinant human DCXR [4]; NADPH at fixed concentration of diacetyl): 30.9 µM/min
- Km (recombinant human DCXR [4]; [12]): 90 µM
- kcat (recombinant human DCXR [4]; [12]): 1.6 S^−1 and 1.60 S^−1
- Km (recombinant human DCXR [6]; [13]): 31 µM
- kcat (recombinant human DCXR [6]; [13]): 0.115 s⁻¹

Structure (SMILES): O=C1C=Cc2ccccc2C1=O [1,2-naphthoquinone]
- IC50 (recombinant human DCXR [1]): 2.9 µM
- Ki (recombinant human DCXR [1]; [14]): 1.4 µM and 1.35 µM
- Type of inhibition (recombinant human DCXR [1]; [8]): competitive
- EC50 (recombinant human DCXR [6]): 1.5 µM

Structure (SMILES): O=C1C(=O)c2ccccc2-c2ccccc21 [9,10-phenanthrenequinone]
- IC50 (recombinant human DCXR [1]): 9.3 µM
- Ki (recombinant human DCXR [1]; [14]): 4.3 µM and 4.27 µM
- Type of inhibition (recombinant human DCXR [1]; [8]): competitive
- EC50 (recombinant human DCXR [6]): 1.7 µM

More lines, main results first:

- IC50 (recombinant human DCXR [1]): 52.8 µM
- Ki (recombinant human DCXR [1]): 24.3 µM
- Type of inhibition (recombinant human DCXR [1]; [8]): competitive type of inhibition
- inhibition at 300 µM (recombinant human DCXR [1]; read-out: Inhibition of DCXR mediated reduction of diacetyl): > 90%
Structure (SMILES): CC1=CC(=O)c2ccccc2C1=O [menadione, 2-methyl-1,4-naphthoquinone]

- IC50 (recombinant human DCXR [1]): 19900 µM
- IC50 (recombinant human DCXR [2]): 25100 µM
Structure (SMILES): CCCCCCC(=O)O [heptanoic acid]

- Vmax (recombinant human DCXR [3]; reduction of L-xylulose using NADPH as the cofactor): 33.8 µM/min
- Km (recombinant human DCXR [3]; [9]): 503 µM
- kcat (recombinant human DCXR [3]; [9]): 1.09 S^−1
- Type of inhibition (recombinant human DCXR [2]; listed as Xylulose): competitive
Structure (SMILES): O=C(CO)[C@H](O)[C@@H](O)CO [L-xylulose]
- Type of inhibition (recombinant human DCXR [2]): competitive inhibitors; also recorded: competitive type inhibition

- kcat (recombinant human DCXR [4]; diacetyl varied, 200 μM NADPH fixed, pH 7.0): 5.80 S^−1
- Ki (recombinant human DCXR [2]): 190 µM
- Type of inhibition (recombinant human DCXR [2]; listed as Diacetyl): competitive
- inhibition at 5000 µM (recombinant human DCXR [2]; read-out: Inhibition of menadione-stimulated superoxide anion formation): ~75%
- Effect on oxygen consumption during redox cycling (recombinant human DCXR [5]; diacetyl 5 mM): Inhibition of oxygen consumption
Structure (SMILES): CC(=O)C(C)=O [diacetyl, 2,3-butanedione]
- Type of inhibition (recombinant human DCXR [2]): competitive inhibitors; also recorded: competitive type inhibition

- kcat (recombinant human DCXR [7]; NADP(+) varied, 200 mM xylitol fixed): 1.7 S^−1
- Km (recombinant human DCXR [7]; NADP(+) varied, 200 mM xylitol fixed, 100 mM glycine buffer with 3 mM MgCl2): 110 µM
- Vmax (recombinant human DCXR [7]; oxidation of xylitol using NADP+ as the cofactor): 70.9 µM/min
Structure (SMILES): NC(=O)c1ccc[n+]([C@@H]2O[C@H](COP(=O)([O-])OP(=O)(O)OC[C@H]3O[C@@H](n4cnc5c(N)ncnc54)[C@H](OP(=O)(O)O)[C@@H]3O)[C@@H](O)[C@H]2O)c1 [NADP(+)]

- IC50 (recombinant human DCXR [1]): 4400 µM
- IC50 (recombinant human DCXR [2]): 28400 µM
Structure (SMILES): CCCCC(=O)O [pentanoic acid]

- IC50 (recombinant human DCXR [1]): 950 µM
- IC50 (recombinant human DCXR [2]): 6800 µM
- Effect on oxygen consumption during redox cycling (recombinant human DCXR [5]; butyric acid 10 mM): Inhibition of oxygen consumption
Structure (SMILES): CCCC(=O)O [butyric acid]
